Reference: ChEMBL document CHEMBL1153624, “Cyclic phosphoramidates as prodrugs of 2'-C-methylcytidine” (Eur J Med Chem, 2009)

What was measured:
[1] = Metabolic stability in sc dosed hamster liver assessed as formation of 2'-C-methylcytidine triphosphate ((2R,3R,4R,5R)-5-(4-amino-2-oxopyrimidin-1(2H)-yl)-3,4-dihydroxy-4-methyltetrahydrofuran-2-yl)methyl tetrahydrogen triphosphate at 1.5 umol after 6 hrs; assay type: ADME, organism-based; settings: cricetinae, in vivo
Procedure, shortened: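 Hamsters received a single subcutaneous dose of compound formulated in PEG. Liver was collected at 6 h and intracellular 2'-C-methylcytidine triphosphate quantified as nmol/g tissue (LLOQ 0.2 nmol/g).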

Hepatitis C virus = experiment: Antiviral activity against HCV infected in human HuH7 cells by cell-based subgenomic replicon assay; assay type: functional, organism-based, Hepacivirus hominis, Huh-7
Procedure, shortened: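 HCV subgenomic replicon assay in HUH-7 cells, run in 10% fetal cow serum. Cytotoxicity was read in parallel as the prodrug concentration reducing cell viability by 50%.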

[2] = Cytotoxicity against human HuH7 cells assessed as cell viability; assay type: cell-based, Huh-7
Procedure, shortened: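 Cytotoxicity measured in HUH-7 cells carrying the HCV subgenomic replicon. The value is the prodrug concentration that reduces cell viability by 50%.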

Plasma = experiment: Stability in human plasma assessed as 2'-C-methylcytidine triphosphate ((2R,3R,4R,5R)-5-(4-amino-2-oxopyrimidin-1(2H)-yl)-3,4-dihydroxy-4-methyltetrahydrofuran-2-yl)methyl tetrahydrogen triphosphate level; assay type: ADME, cell-free
Procedure, shortened: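 Prodrug stability was measured in human plasma and scored as the fraction of dose remaining over time: stable; 80% of dose left after 2 h; 30% left after 1 h; 0% left after 18 min.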

[3] = Metabolic stability in po dosed hamster liver assessed as 2'-C-methylcytidine triphosphate ((2R,3R,4R,5R)-5-(4-amino-2-oxopyrimidin-1(2H)-yl)-3,4-dihydroxy-4-methyltetrahydrofuran-2-yl)methyl tetrahydrogen triphosphate level at 30.3 umol; assay type: ADME, organism-based; settings: cricetinae, in vivo

Row | Structure (SMILES) | EC50 (Hepatitis C virus; Hepatitis C virus, Huh-7) | further results
1 | CCCCCCOCCOC(=O)[C@H](C)NP1(=O)OC[C@H]2O[C@@H](n3ccc(N)nc3=O)[C@](C)(O)[C@@H]2O1 (stereo partly specified) | 14 µM | Activity [1]: 2.6 nmol/g
2 | CCOC(=O)[C@H](CC(C)C)NP1(=O)OC[C@H]2O[C@@H](n3ccc(N)nc3=O)[C@](C)(O)[C@@H]2O1 (stereo partly specified) | > 50 µM | –
3 | C[C@H](NP1(=O)OC[C@H]2O[C@@H](n3ccc(N)nc3=O)[C@](C)(O)[C@@H]2O1)C(=O)OC(C)(C)C (stereo partly specified) | > 20 µM | –
4 | C[C@H](NP1(=O)OC[C@H]2O[C@@H](n3ccc(N)nc3=O)[C@](C)(O)[C@@H]2O1)C(=O)OC1CCCCCC1 (stereo partly specified) | > 10 µM | Activity [1]: 10.3 nmol/g
5 | CCOC(=O)[C@H](C)N[P@]1(=O)OC[C@H]2O[C@@H](n3ccc(N)nc3=O)[C@](C)(O)[C@@H]2O1 | 4 µM | CC50 [2]: > 100 µM
6 | CCC(CC)COC(=O)[C@H](C)NP1(=O)OC[C@H]2O[C@@H](n3ccc(N)nc3=O)[C@](C)(O)[C@@H]2O1 (stereo partly specified) | > 20 µM | Activity [1]: 8.9 nmol/g
7 | CCOC(=O)[C@H](C)N[P@@]1(=O)OC[C@H]2O[C@@H](n3ccc(N)nc3=O)[C@](C)(O)[C@@H]2O1 | > 20 µM | CC50 [2]: > 100 µM
8 | CCOC(=O)[C@H](CC)NP1(=O)OC[C@H]2O[C@@H](n3ccc(N)nc3=O)[C@](C)(O)[C@@H]2O1 (stereo partly specified) | 5.6 µM | Stability (Plasma): Stable; Activity [3]: < 0.2 nmol/g
9 | CCC[C@H](NP1(=O)OC[C@H]2O[C@@H](n3ccc(N)nc3=O)[C@](C)(O)[C@@H]2O1)C(=O)OCC (mixture of isomers) | > 20 µM | –
10 | C[C@H](NP1(=O)OC[C@H]2O[C@@H](n3ccc(N)nc3=O)[C@](C)(O)[C@@H]2O1)C(=O)OC1CCCC1 (mixture of isomers) | > 20 µM | –
11 | CC(C)CCOC(=O)[C@H](C)NP1(=O)OC[C@H]2O[C@@H](n3ccc(N)nc3=O)[C@](C)(O)[C@@H]2O1 (stereo in doubt) | > 20 µM | –
12 | CCCCOC(=O)[C@H](C)NP1(=O)OC[C@H]2O[C@@H](n3ccc(N)nc3=O)[C@](C)(O)[C@@H]2O1 (stereo in doubt; 10 F.E.) | – | EC50 (Hepatitis C virus; huh-7): > 20 µM
13 | CCCCOC(=O)[C@H](C)NP1(=O)OC[C@H]2O[C@@H](n3ccc(N)nc3=O)[C@](C)(O)[C@@H]2O1 (stereo in doubt; 10 S.E.) | 15 µM | –
14 | CCCCCCCOC(=O)[C@H](C)NP1(=O)OC[C@H]2O[C@@H](n3ccc(N)nc3=O)[C@](C)(O)[C@@H]2O1 (stereo in doubt; 12 F.E.) | – | EC50 (Hepatitis C virus; huh-7): 15 µM
15 | CCCCCCCOC(=O)[C@H](C)NP1(=O)OC[C@H]2O[C@@H](n3ccc(N)nc3=O)[C@](C)(O)[C@@H]2O1 (stereo in doubt; 12 S.E.) | 10.5 µM | Activity [1]: 5.9 nmol/g
16 | C[C@H](NP1(=O)OC[C@H]2O[C@@H](n3ccc(N)nc3=O)[C@](C)(O)[C@@H]2O1)C(=O)OC1CCCCC1 (stereo in doubt; 14 F.E.) | > 20 µM | –
17 | COCCCOC(=O)[C@H](C)NP1(=O)OC[C@H]2O[C@@H](n3ccc(N)nc3=O)[C@](C)(O)[C@@H]2O1 (stereo in doubt; 16 F.E.) | – | EC50 (Hepatitis C virus; huh-7): > 20 µM
18 | COCCCOC(=O)[C@H](C)NP1(=O)OC[C@H]2O[C@@H](n3ccc(N)nc3=O)[C@](C)(O)[C@@H]2O1 (stereo in doubt; 16 S.E.) | 28 µM | –
19 | CCCC(CCC)COC(=O)[C@H](C)NP1(=O)OC[C@H]2O[C@@H](n3ccc(N)nc3=O)[C@](C)(O)[C@@H]2O1 (stereo in doubt; 20 F.E.) | – | EC50 (Hepatitis C virus; huh-7): > 20 µM
20 | CCCC(CCC)COC(=O)[C@H](C)NP1(=O)OC[C@H]2O[C@@H](n3ccc(N)nc3=O)[C@](C)(O)[C@@H]2O1 (stereo in doubt; 20 S.E.) | 14 µM | –
21 | CC(C)[C@H](N)C(=O)O[C@@H]1[C@@H](CO)O[C@@H](n2ccc(N)nc2=O)[C@]1(C)O [VALOPICITABINE] | 7.6 µM | CC50 [2]: > 100 µM; Activity [1]: < 0.2 nmol/g
